Source: ChEMBL document CHEMBL4609998 (Bioorg Med Chem, 2020)
The source made the active and inactive calls. The rule behind the calls is not given here.

What was measured:
T98 [1] = assay: Antiproliferative activity against human T98 cells assessed as reduction in cell viability at 3 to 300 uM incubated for 5 days by Prestoblue reagent based assay; type: functional
Summary of the method: (§1)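 Library screen: U87 (1 × 10^3/well) and T98 (5 × 10^2/well) cells seeded 48 h ahead, then exposed for 5 d to three concentrations (3, 30 and 300 μM). Viability by PrestoBlue; EC50 derived from the resulting dose-response curves. Means of three independent experiments in triplicate.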

T98 [2] = assay: Antiproliferative activity against human T98 cells assessed as reduction in cell viability incubated for 5 days by Prestoblue reagent based assay; type: functional; conditions: T98, 120 h
Summary of the method: (§2)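 Glioma lines in DMEM/10% FBS/2 mM glutamine: U87 at 1 × 10^3 and T98 at 5 × 10^2 cells/well, incubated 48 h, then treated over 1–30,000 nM for 5 d. PrestoBlue viability; EC50 calculated from dose-response curves. Mean ± SEM, 3 independent experiments in triplicate.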

U-87 MG [3] = assay: Antiproliferative activity against human U87 cells assessed as reduction in cell viability at 3 to 300 uM incubated for 5 days by Prestoblue reagent based assay; type: functional; conditions: U-87MG ATCC; summary of the method: as §1
U-87 MG [4] = assay: Antiproliferative activity against human U87 cells assessed as reduction in cell viability incubated for 5 days by Prestoblue reagent based assay; type: functional, U-87MG ATCC; conditions: 120 h; summary of the method: as §2
Homo sapiens = organism: Homo sapiens; assay: Antiproliferative activity against human G317 cell spheroid assessed as reduction in cell viability incubated for 8 days; type: functional
Summary of the method: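 G317 patient-derived glioma cells (4 × 10^3) spun into ultra-low attachment round-bottom wells (1000g, 4 °C, 10 min), left 2 days to form spheroids, then exposed to inhibitors at 4 concentrations from 10 nM to 10 μM for 8 days. Imaged on day 10; spheroid area quantified by image analysis. Mean ± SEM of 6 spheroids from two cultures.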

T98 [5] = assay: Antiproliferative activity against human T98 cells assessed as reduction in cell viability at 1 to 30000 nM incubated for 5 days by Prestoblue reagent based assay; type: functional; summary of the method: as §2
U-87 MG [6] = assay: Antiproliferative activity against human U87 cells assessed as reduction in cell viability at 1 to 30000 nM incubated for 5 days by Prestoblue reagent based assay; type: functional; conditions: U-87MG ATCC; summary of the method: as §2
T98 [7] = assay: Synergistic antiproliferative activity against human T98 cells assessed as reduction in cell viability at 100 nM in presence of GDC0941 incubated for 5 days by Prestoblue reagent based assay; type: functional
T98 [8] = assay: Antiproliferative activity against human T98 cells assessed as reduction in cell viability at 1 to 1000 nM incubated for 5 days by Prestoblue reagent based assay; type: functional
Summary of the method: (§3)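 U87 (1 × 10^3/well) or T98 (5 × 10^2/well) cells, grown in DMEM with 10% FBS and 2 mM glutamine, plated 48 h before dosing at 1–1,000 nM. Viability read with PrestoBlue at day 5; EC50 values taken from dose-response curves. Mean ± SEM, three independent experiments in triplicate.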

U-87 MG [9] = assay: Antiproliferative activity against human U87 cells assessed as reduction in cell viability at 1 to 1000 nM incubated for 5 days by Prestoblue reagent based assay; type: functional; conditions: U-87MG ATCC; summary of the method: as §3
T98 [10] = assay: Synergistic antiproliferative activity against human T98 cells assessed as reduction in cell viability at 10 to 1000 nM in presence of GDC0941 incubated for 5 days by Prestoblue reagent based assay; type: functional
U-87 MG [11] = assay: Synergistic antiproliferative activity against human U87 cells assessed as reduction in cell viability at 10 to 1000 nM in presence of GDC0941 incubated for 5 days by Prestoblue reagent based assay; type: functional; conditions: U-87MG ATCC

SMILES	inhibition (T98 [1])	EC50 (T98 [2])	inhibition (U-87 MG [3])	EC50 (U-87 MG [4])	inhibition (Homo sapiens)	also measured
Nc1nc2cc(-c3nn(CC4OCCO4)c4ncnc(N)c34)ccc2o1	Active	100 to 150 nM	Active	100 to 150 nM		
COC(Cn1nc(-c2ccc3oc(N)nc3c2)c2c(N)ncnc21)OC	Active	100 to 150 nM	Active	100 to 150 nM		
Nc1nc2cc(-c3nn(CC4CCCO4)c4ncnc(N)c34)ccc2o1 (stereo unspecified)	Active	100 to 150 nM	Active	100 to 150 nM		
CC(C)n1nc(-c2ccc3oc(N)nc3c2)c2c(N)ncnc21					Dose-dependent effect	
CCc1c2c(nc3ccc(O)cc13)-c1cc3c(c(=O)n1C2)COC(=O)[C@]3(O)CC					Dose-dependent effect	
Nc1nc2cc(-c3nn(C[C@@H]4CCCO4)c4ncnc(N)c34)ccc2o1	Active	100 to 150 nM	Active	100 to 150 nM		
CNc1ncc2c(-c3ccc4oc(N)nc4c3)nn(CC3CCCC3)c2n1						inhibition (T98 [5]): Active; inhibition (U-87 MG [6]): Active
CCOC(Cn1nc(-c2ccc3oc(N)nc3c2)c2c(N)ncnc21)OCC	Active	100 to 150 nM	Active	100 to 150 nM	Dose-dependent effect	Activity (T98 [7]): Active; inhibition (T98 [8]): Active; inhibition (U-87 MG [9]): Active
Nc1nc2cc(-c3nn(C[C@H]4CCCO4)c4ncnc(N)c34)ccc2o1	Active	100 to 150 nM	Active	100 to 150 nM		
Nc1nc2cc(-c3nn(CC4CCCC4)c4ncnc(N)c34)ccc2o1	Active		Active		Dose-dependent effect	Activity (T98 [10]): Active; inhibition (T98 [8]): Active; inhibition (U-87 MG [9]): Active; Activity (U-87 MG [11]): Active
Nc1ncnc2c1c(-c1cnc3[nH]ccc3c1)nn2CC1CCCC1						inhibition (T98 [5]): Active; inhibition (U-87 MG [6]): Active
